# From PubChem
# LEDGF integ inh – blockers of LEDGF/p75-dependent integrase strand transfer – biochemical, TR-FRET, high throughput, primary screen | HIV-1 integrase (with human LEDGF/p75) | TR-FRET IN-LEDGF/p75 DNA integration, Eu/Cy5 | inhibition, % at 3.7 µM | 0.64% of 370,000 active | AID 743269, 2014;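 active means inhibition above the screen-wide mean plus 3 SD, cut at about 13% in these data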;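 further: signal is the Cy5 over europium emission ratio at 671 and 618 nm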
# UHRF1 binding – UHRF1 methylated DNA binding inhibitors, primary screen, counter-screen for MBD2 inhibitor project, biochemical, TR-FRET, human UHRF1, single concentration. E3 ubiquitin-protein ligase UHRF1 (Homo sapiens), Q96T88. UHRF1 binding to methylated oligo. inhibition, % at 4.4 µM. 0.75% of 370,000 active; in the data active means inhibition above about 21%;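 further: UHRF1 SRA domain binding a hemimethylated CpG hairpin DNA probe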
# MBD2 DNA inh – inhibitors of MBD2 binding to methylated DNA, primary screen, biochemical, TR-FRET, DNA-binding domain, human | AID 686964, 2013 | MBD2 binding to methylated oligonucleotide | inhibition, % at 4.4 µM | Methyl-CpG-binding domain protein 2 (Homo sapiens), Q9UBB5 | 0.31% of 370,000 active; in the data active means inhibition above about 13%
# PRMT1 inh – PRMT1 methyltransferase inhibitors, primary screen, biochemical, fluorescence polarization. 1.3% of 370,000 active. AID 652257, 2013. inhibition, % at 2.79 µM. recombinant PRMT1, activity-based probe fluorescence polarization;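 active means inhibition above about 21% made by adding two undisclosed values, limit read from the data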
# Target sequence (Q99873 whole entry, looked up): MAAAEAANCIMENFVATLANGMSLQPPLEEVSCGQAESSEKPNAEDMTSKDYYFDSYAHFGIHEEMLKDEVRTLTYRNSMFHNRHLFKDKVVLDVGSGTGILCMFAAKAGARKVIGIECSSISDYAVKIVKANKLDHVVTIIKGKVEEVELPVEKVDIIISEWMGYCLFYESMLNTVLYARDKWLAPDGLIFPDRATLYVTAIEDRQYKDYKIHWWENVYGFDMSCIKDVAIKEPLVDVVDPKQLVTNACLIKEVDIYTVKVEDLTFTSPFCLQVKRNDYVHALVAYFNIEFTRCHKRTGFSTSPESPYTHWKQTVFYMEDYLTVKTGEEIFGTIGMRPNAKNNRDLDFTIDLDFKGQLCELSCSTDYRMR
# RBBP9 inhibitor – human RBBP9 inhibitors, primary screen, biochemical, fluorescence polarization, FP-Rh probe, HTS; Serine hydrolase RBBP9 (Homo sapiens), O75884; recombinant RBBP9; inhibition, % at 7.94 µM; 0.2% of 220,000 active; AID 1515, 2009;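 active means inhibition above the campaign mean of all tested compounds plus 3 SD, cut at about 14% in these data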
# Target sequence (O75884 whole entry, looked up): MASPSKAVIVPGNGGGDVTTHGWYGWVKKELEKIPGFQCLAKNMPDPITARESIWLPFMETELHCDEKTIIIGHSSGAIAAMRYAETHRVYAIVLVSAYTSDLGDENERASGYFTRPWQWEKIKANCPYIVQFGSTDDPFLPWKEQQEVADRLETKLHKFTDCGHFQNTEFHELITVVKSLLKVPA
#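 Controls: DMSO-treated enzyme wells and wells lacking RBBP9 | Material: RBBP9 protein | Technique: Fluorescence polarization | Replication: Single well per compound, no replicates | Buffer or medium: Tris-NaCl-Pluronic buffer, pH 8.0 | Timing: 30 min compound preincubation, 45 min probe labeling, 25 °C | Read-out basis: Percent inhibition from mP, scaled between DMSO and no-protein wells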
# ABHD5-PLIN5 inh – ABHD5-PLIN5 interaction inhibitors, primary screen, cell lysate, split luciferase complementation, luminescence. Split G. princeps luciferase complementation, 4 h. inhibition, % at 4 µM. 0.78% of 360,000 active. AID 602281, 2012;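 active means inhibition above the mean inhibition across every tested compound plus 3 SD, cut at about 22% in these data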
# IN multimer act – HIV-1 IN multimer formation enhancers, counter-screen for LEDGF/p75 integration inhibitor project, biochemical, TR-FRET; AID 1053131, 2014; 17% of 2,000 active; shares compounds with LEDGF integ inh; TR-FRET HIV-1 integrase multimerization; activation, % at 7.7 µM; in the data active means activation above about 8.9%
# TR-FRET interf – TR-FRET optical interference artefacts, confirmation, artefact control for LEDGF/p75-dependent integration inhibitor project, biochemical, HIV-1 IN multimerization; shares compounds with LEDGF integ inh; 2,000 tested, under 10 active; AID 1053135, 2014; inhibition, % at 7.7 µM; TR-FRET optical interference counterscreen;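 active means inhibition above the mean over all tested compounds plus 3 SD, which no compound reached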
# IN-LEDGF confirm – inhibitors of HIV-1 IN-LEDGF/p75 DNA integration, confirmation, biochemical, TR-FRET; 36% of 2,000 active; TR-FRET LEDGF/p75-dependent HIV-1 integration; inhibition, % at 3.7 µM; AID 1053136, 2014; shares compounds with LEDGF integ inh; in the data active means inhibition above about 14%
# Numbers stand for hits; – = inactive; · = not tested or not shown. Hits are enriched below; roughly 3.1% of the tested compounds scored in any of these assays.
SMILES,LEDGF integ inh,UHRF1 binding,MBD2 DNA inh,PRMT1 inh,RBBP9 inhibitor,ABHD5-PLIN5 inh,IN multimer act,TR-FRET interf,IN-LEDGF confirm
Clc1ccc(-c2ccc(C=Nc3ccc(N4CCOCC4)cc3)o2)cc1,17.8,–,–,–,–,–,–,–,–
CCc1nnc(N/N=C/c2ccccc2F)n1N,58.3,–,–,–,–,–,–,–,–
N#Cc1nc(-c2ccccc2F)oc1NCc1ccccc1,14.2,–,–,–,–,–,–,–,–
CCCCCCCCN1C(=O)N2Cc3ccc(C)cc3C2CS1(=O)=O (stereo not drawn),–,–,–,–,·,·,·,·,·
CC1=NN(C(=S)Nc2ccccc2)C(c2ccccc2)C1 (stereo not drawn),–,–,–,–,–,–,·,·,·
Cc1cccc(C)c1NC(=O)C(CCc1ccccc1)n1c(=O)c(-c2cc3ccccc3[nH]2)nc2ccccc21 (stereo not drawn),–,–,–,–,·,–,·,·,·
Cc1cc(OC(=O)N2CCOCC2)cc(C)c1Cl,–,–,–,–,–,–,·,·,·
Cc1ccc(C(=O)NC2(O)C(=O)c3ccccc3C2=O)cc1C,–,–,–,–,–,–,·,·,·
O=C1COc2ccccc2C(c2nnnn2-c2ccc3ccccc3c2)N1C1CC1 (stereo not drawn),–,–,–,–,·,·,·,·,·
CN(C)c1ccc(N=Cc2cccn2C)cc1,22,–,–,–,·,–,–,–,–
O=C(COc1cccnc1[N+](=O)[O-])N1N=C(c2ccc(Cl)cc2)CC1c1ccco1 (stereo not drawn),–,–,–,–,–,–,·,·,·
O=C(CN1CCCCC1)NNc1nc(-c2ccccc2)c2cc(Br)ccc2n1,19,–,–,–,–,–,–,–,–
C=CCn1c(C)cc(-c2csc(NC(=O)C3=COCCO3)n2)c1C,51.2,–,–,–,·,–,–,–,–
CN(C)c1ccc(N=C/C=C2\N(C)c3ccccc3C2(C)C)cc1,14.7,–,–,23.5,–,–,–,–,–
CCOC(=O)[C@]12CCCC=C1N(Cc1ccc(OC)cc1)C(=O)[C@@H]2CC(=O)NCC12CC3CC(CC(C3)C1)C2,–,–,–,–,·,·,·,·,·
Nn1c(SCC(=O)Nc2nccs2)nnc1-c1cc(-c2ccc(F)cc2)n[nH]1,–,–,–,–,·,·,·,·,·
N#CC1=C(N)Oc2cc(O)c(C=Nc3ccccc3)cc2C1c1ccccc1 (stereo not drawn),20.2,–,–,–,–,–,–,–,19.3
COc1ccc(OC)c(S(=O)(=O)N2CCCCC2C(=O)N2CCCN(C)CC2)c1 (stereo not drawn),–,–,–,–,·,·,·,·,·
Cc1cccc(C)c1NC(=O)C1CCCN1S(=O)(=O)c1cccc2cccnc12 (stereo not drawn),–,–,–,–,·,·,·,·,·
COc1ccc(-c2ccc(C(=O)Nc3cccc(NS(C)(=O)=O)c3)c3occc23)c(C)c1,16,–,–,–,·,–,–,–,–
CCC(=Nc1ccc(N)cc1)C1=C(O)C(C(=O)OC)C(C)(C)CC1=O (stereo not drawn),31.7,20.8,–,–,–,–,20.3,–,–
Cn1cc(C(=O)N/N=C/C2=C(N3CCOCC3)C(=C/c3ccc([N+](=O)[O-])cc3)/CC2)ccc1=O,88,–,–,–,·,–,–,–,–
COc1ccc(NC(=S)N2CCC(NC(=O)c3ccc(OC)cc3)CC2)cc1,26.6,–,–,–,·,–,–,–,–
O=[N+]([O-])c1cccc(C=Nc2cccc3ccccc23)c1O,–,–,–,–,·,–,·,·,·
N=C1S/C(=C\c2ccco2)C(=O)N1c1ccc2c(c1)OCO2,15.4,–,–,–,–,–,–,–,17.9
SMILES,LEDGF integ inh,UHRF1 binding,MBD2 DNA inh,PRMT1 inh,RBBP9 inhibitor,ABHD5-PLIN5 inh,IN multimer act,TR-FRET interf,IN-LEDGF confirm
COC(=O)C1=C(C)N(Cc2cccc(C(F)(F)F)c2)C(=NCc2cc(OC)c(OC)c(OC)c2)NC1c1cccc(F)c1 (stereo not drawn),–,–,–,–,·,·,·,·,·
COc1cccc(/C=N/Nc2nnc(C)n2N)c1OCc1ccccc1Cl,40.7,–,–,–,–,–,–,–,–
Cc1ccc(C(=O)N(C)[C@H]2C[C@H]3c4[nH]c5c(-c6cccc(C)c6)cccc5c4CCN3C[C@H]2[C@H](C)O)cc1,–,–,–,–,·,·,·,·,·
Clc1cccc(-c2ccc(C=Nc3ccc(N4CCOCC4)cc3)o2)c1Cl,23.9,–,–,–,–,–,–,–,–
CCOc1ccc(NC(=O)CNC(=O)c2ccc(OC)cc2)cc1,–,–,–,–,–,–,·,·,·
CCc1nnc(N/N=C/c2ccc(N3CCC(C)CC3)c([N+](=O)[O-])c2)n1N,38,–,–,–,–,–,–,–,–
CC[C@]12c3[nH]c4cc(-c5ccco5)ccc4c3CCN1C(=O)[C@@H](CC(=O)NCCc1ccccn1)C[C@@H]2C(=O)N1CCN(C(=O)C2CC2)CC1,–,–,–,–,·,–,·,·,·
O=C1OC(Nc2cc(Br)cc3cccnc23)c2ccccc21 (stereo not drawn),54,–,–,31,–,–,–,–,74
Cc1cccc(CNc2ncnc3ccc(-c4ccc5c(c4)OCO5)cc23)c1,15.4,–,–,–,·,–,–,–,–
O=C(CSc1nc2ccccc2o1)N/N=C/c1ccc(O)c(O)c1,16.5,–,–,–,–,–,62.2,–,72.9
O=C1OC(c2ccccc2)=N/C1=C\C=C\c1ccccc1[N+](=O)[O-],–,–,–,–,–,–,·,·,·
COc1ccc(C2NC(=S)N(Cc3ccc(Cl)cc3)C(C)=C2C(C)=O)cc1 (stereo not drawn),–,–,–,–,·,·,·,·,·
COc1ccccc1OCCCn1c(=O)oc2ccc(C)cc21,–,–,–,–,–,–,·,·,·
CCOC(=O)C1CCCN(Cc2ccccc2Cl)C1 (stereo not drawn),16,–,–,–,–,–,–,–,–
O=C(CCN1CCN(c2ccccc2)CC1)N/N=C/c1ccc(O)c(O)c1O,42,27,–,23,–,–,49,–,73
S=C(Nc1ccc(N2CCOCC2)cc1)Nc1ccc2nc(-c3ccco3)c(-c3ccco3)nc2c1,27.3,–,–,42.9,–,–,18.4,–,51.4
Cc1ccc(C(=O)O)cc1N1C(=O)c2cccc3c([N+](=O)[O-])ccc(c23)C1=O,14,–,–,22,·,–,–,–,27
CCCCNC(=O)C1c2ccccc2OCC(=O)N1Cc1ccccn1 (stereo not drawn),30,–,–,–,·,–,–,–,–
CCOC(=O)C1=C(C)N=c2s/c(=C/c3ccc(OCC(=O)O)cc3)c(=O)n2C1c1ccc(SC)cc1 (stereo not drawn),·,·,·,·,·,–,·,·,·
